Experimental data as given in article PMC4416029 (Behavioural Pharmacology, 2015).

How the values were obtained:
[1] = test system: wild-type (WT) control mice; experiment: RotaRod motor performance, WT mice; assay type: in vivo, mouse; conditions: 45 mg/kg oral
In short: (§1)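 On a four-lane rat RotaRod, pretreatment trials in week 1 were used for cohort matching. Mice then received 2 weeks of daily oral dosing (Monday–Sunday, 08.00–10.00 h): L66 at 5, 15 or 45 mg/kg, WT at 45 mg/kg only. Post-treatment training in week 4 continued dosing 1 h before the first trial. Time to fall was recorded over 12 trials. Learning was scored as trial 12 minus trial 1, and memory as pretreatment versus post-treatment trial 1.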

[2] = test system: Line 1 (L1) tau transgenic mice; experiment: Problem-solving task in the water maze; assay type: in vivo, mouse
In short: (§2)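 Mice aged 5 months (L1 and WT) received 15 or 45 mg/kg by oral gavage for 5 weeks (Monday–Friday), with dosing continued during testing 1 h before the first trial. Cued training lasted 4 days at 4 trials/day in a 1.5 m pool with water at 21±1°C, curtains drawn and a flagged platform moved daily among 20 sites. Each trial allowed 60 s, with a 2 s stay and a 10-min intertrial interval. Path length and swim speed were video-tracked.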

[3] = biological target: aggregated tau in Line 1 (Homo sapiens, UniProt P10636); experiment: Immunohistochemical counts of tau-reactive neurons; assay type: in vivo, mouse; conditions: L1 mice, 45 mg/kg oral, 19 days
Chain of aggregated tau in Line 1 (P10636 613-707): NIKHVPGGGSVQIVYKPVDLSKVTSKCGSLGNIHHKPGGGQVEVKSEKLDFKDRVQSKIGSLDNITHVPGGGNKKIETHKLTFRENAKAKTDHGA
In short: (§3)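 Separate histology cohorts were killed by Euthatal overdose 1 h after the last dose. Brains were removed, paraformaldehyde-fixed and paraffin-embedded. Sixteen 3-μm sections per brain were stained together with WT, L1 and L66 controls, using mAb 7/51 (hybridoma supernatant 1:300) with HRP anti-mouse detection and haematoxylin counterstain. Tau-reactive neurons were counted by region, expressed as ln(count+1) and as percentage reduction versus zero dose.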

[4] = Measurement of methylthioninium levels in the brain of L66 mice; assay type: in vivo, mouse
[5] = test system: wild-type (WT) control mice; experiment: Visible platform task in the water maze, WT mice; assay type: in vivo, mouse
In short: as §2

[6] = biological target: aggregated tau in L66 (Homo sapiens, UniProt P10636, G652D/P618S); experiment: Immunohistochemical counts of tau-reactive neurons; assay type: in vivo, mouse; conditions: L66 heterozygous, 8–9 months, MTC 45 mg/kg (35.1 mg MT/kg), 3 weeks
Chain of aggregated tau in L66 (P10636 1-441 isoform P10636-8 P301S/G335D): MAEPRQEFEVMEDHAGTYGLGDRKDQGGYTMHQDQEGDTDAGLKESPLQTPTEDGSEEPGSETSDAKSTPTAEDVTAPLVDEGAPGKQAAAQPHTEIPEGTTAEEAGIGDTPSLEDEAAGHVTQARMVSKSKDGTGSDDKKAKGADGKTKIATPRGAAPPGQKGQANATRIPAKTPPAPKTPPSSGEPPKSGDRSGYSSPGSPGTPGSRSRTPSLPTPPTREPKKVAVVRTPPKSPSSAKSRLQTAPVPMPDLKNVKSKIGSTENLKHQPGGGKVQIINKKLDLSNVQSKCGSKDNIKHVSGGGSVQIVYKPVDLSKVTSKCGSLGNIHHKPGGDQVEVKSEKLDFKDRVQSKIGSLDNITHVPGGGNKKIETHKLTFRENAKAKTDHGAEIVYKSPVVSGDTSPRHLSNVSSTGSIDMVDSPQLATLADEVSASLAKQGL
In short: as §3

[7] = test system: mitochondrial β-oxidation; conditions: ref Visarius et al., 1997; cited from earlier work
[8] = test system: Alzheimer's disease patients; conditions: AD of mild or moderate severity, 24 weeks; ref Wischik et al., 2015; cited from earlier work
[9] = test system: L1 mice; experiment: Behavioural reactions observed on treatment, L1 histology cohorts; assay type: in vivo, mouse; conditions: 75 mg/kg oral, transient
[10] = test system: Line 66 (L66) tau transgenic mice; experiment: RotaRod motor performance and motor learning, L66 mice; assay type: in vivo, mouse
In short: as §1

[11] = Body weight during 19-day treatment, L66 and WT mice; assay type: in vivo, mouse; conditions: 5–45 mg/kg oral, 19 days, LMTX in this case LMTB
[12] = Body weight over 8 weeks of oral treatment, L1 and WT mice; assay type: in vivo, mouse; conditions: over 8 weeks of oral administration; identical in WT and L1 cohorts; drug exposure did not differ from vehicle

With “3,7-bis(dimethylamino)phenothiazin-5-ylium chloride [MTC]” the “effect on post-treatment RotaRod performance vs vehicle” value (“effect … vs vehicle” below) [1] was “did not affect the performance”, the “effect on swim speed” value ([2]; L1 and WT mice, 15 and 45 mg/kg oral, visible platform task) was “did not alter the velocity” and the “effect on mean number of trials to criterion (three spatial problems)” value ([2]; L1 mice, 15 mg/kg oral) was “longer training required to meet criterion”. For the same substance, the “effect on mean number of trials to criterion (three spatial problems)” value ([2]; L1 mice, 45 mg/kg oral) was “impairment was reversed”, the “effect on path length to visible platform” value (shortened to “effect on path length”) ([2]; L1 mice, 15 and 45 mg/kg oral, 4 days cued training) was “No drug effect” and the “dose required to produce benefit in spatial problem-solving water maze task” value ([2]; L1 mice, oral, 8 weeks, dose as weight of compound) was 45 mg/kg. For the same substance, the “reduction in tau-reactive neurons, subiculum” value [3] was 83%, the “brain MT concentration with evidence of plateauing of RotaRod performance” value ([4]; 5 or 15 mg/kg, LMTX in this case LMTB) was 0.6 mmol/L and the “mean brain concentration of total MT” value ([4]; lowest effective dose (4 mg MT/kg), oral) was 150 ± 10 nM. For the same substance, the “effect on path length” value ([5]; 15 mg/kg oral) was “improvement”, the “effect on path length” value ([5]; 45 mg/kg oral) was “did not differ from controls” and the “percentage reduction in counts compared with zero dose, mean over region” value [6] was 44%. For the same substance, the “concentration for enhancement of mitochondrial β-oxidation” value [7] was 0.3 µmol/L, the “minimum effective dose at clinical and molecular imaging endpoints” value [8] was 138 mg MT/day and the behavioural reactions [9] was “hunched posture, low activity, piloerection”. For the same substance, the “effect … vs vehicle” value ([10]; 5 mg/kg oral) was “significant benefit”, the “effect … vs vehicle” value ([10]; 15 mg/kg oral) was “significant benefit” and the “effect on motor learning (difference between trial 1 and trial 12)” value ([10]; all doses (5, 15, 45 mg/kg)) was “full recovery of motor learning”. For the same substance, the “lowest effective dose, correction of motor learning on RotaRod” value ([10]; oral, 19 days (5 mg/kg of compound)) was 4 mg MT/kg, the “effect on body weight compared with vehicle controls” value [11] was “dose-dependent weight loss” and the weight loss [12] was 15–20%.
